An excerpt weighted towards active compounds, which were near 6.4% of everything screened.
CHOP inh: inhibitors of CHOP promoter induction, primary screen, cell-based, unfolded protein response, luciferase reporter; actives 3.8% (n = 220,000); CHO-K1 CHOP-promoter luciferase, tunicamycin-induced, 15-18 h; inhibition, % at 10 µM;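 active means compounds that reduced the stress-induced luciferase reporter signal by more than about 70% of percent inhibition, limit read from the data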;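 further: 0% = tunicamycin plus vehicle and 100% = wells without tunicamycin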
Tb MetRS inh: T. brucei MetRS inhibitors, primary screen, biochemical, luminescence; methionyl-tRNA synthetase (Trypanosoma brucei brucei); purified T. brucei MetRS, ATP depletion, Kinase-Glo luminescence; AID 624268, 2012; inhibition, % at 11.9 µM; actives 0.4% (n = 360,000);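 active means inhibition above a per-plate cutoff of the control wells' mean inhibition plus 3 SD, cut at about 5.5% in these data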;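 further: 0% = DMSO wells median and 100% = median of wells with control inhibitor compound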
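Measured by: Kinase-Glo luciferase luminescence reporting remaining unconsumed ATP. Material: purified T. brucei MetRS enzyme. Doses: 11.9 µM compound single dose, 0.9% DMSO. Medium: HEPES buffer containing pyrophosphatase, BSA, spermine, DTT. Times: 15 min preincubation, 2 h reaction, all 25 °C. Reagent: methionine, ATP and bulk E. coli tRNA.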
MPTP block: mitochondrial permeability transition pore inhibitors, primary screen, biochemical, isolated mouse mitochondria, absorbance. Ca2+ swelling absorbance, 30 min. inhibition, % at 10 µM. actives 1.4% (n = 360,000). AID 602449, 2012;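 active means inhibition of 50% or more, scaled per plate between neutral and stimulator controls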;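 further: 0% = DMSO wells given calcium and 100% = 1 mM EGTA wells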
EBV gp42 inh: Epstein-Barr virus gp42 inhibitors, primary screen, biochemical, uHTS, fluorescence polarization | Glycoprotein 42 (Epstein-Barr virus (strain AG876)), Q1HVG2 | Fluorescence polarization binding assay, mP read-out | inhibition, % (tested at 21.74 µM) | actives 0.42% (n = 220,000) | AID 1085, 2008; in the data active means inhibition above about 50%
Target sequence (Q1HVG2 whole entry, looked up): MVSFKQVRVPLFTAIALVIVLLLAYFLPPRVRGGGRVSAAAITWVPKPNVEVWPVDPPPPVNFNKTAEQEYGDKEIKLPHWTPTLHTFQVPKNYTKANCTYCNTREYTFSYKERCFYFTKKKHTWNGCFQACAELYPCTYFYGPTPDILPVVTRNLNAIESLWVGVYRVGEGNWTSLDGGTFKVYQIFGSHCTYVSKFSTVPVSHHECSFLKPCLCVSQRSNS
WT yeast gro inh: growth inhibition of WT strain, primary screen, mitochondrial fusion inhibitor project, WT and mutant strains, chemical genetic; actives 2.1% (n = 190,000); mitochondrial fusion phenotypic screen; inhibition, % at 10 µM; AID 1362, 2008; in the data active means inhibition above about 58%; tested in S. cerevisiae
GRIN3A LBD mod: binders of NR3A ligand-binding domain, primary screen, biophysical, differential scanning fluorimetry, uHTS; Glutamate receptor ionotropic, NMDA 3A (GRIN3A) ligand-binding domain; NR3A LBD differential scanning fluorimetry, Tm shift; 0% = protein alone, 100% = glycine-bound protein; Tm shift relative to glycine control, % at 25 µM; actives 2.5% (n = 340,000);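 active means melting temperature shift of at least 10% of the positive control shift, at one fixed dose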
The depositor's hits bear a star.

`O=[N+]([O-])c1ccc(Sc2cccc3cccnc23)c2cccnc12` gave CHOP inh 34, Tb MetRS inh 0, MPTP block 1, EBV gp42 inh 62*, WT yeast gro inh 4 and GRIN3A LBD mod 0.
Screening NS(=O)(=O)c1ccc(N2N=C(c3ccccc3)CC2c2ccccc2)cc1 (stereo not given) returned CHOP inh 81*, Tb MetRS inh 0, MPTP block 1, EBV gp42 inh 2, WT yeast gro inh 72* and GRIN3A LBD mod 1.
Screening O=C(CN(Cc1ccco1)C(=O)Cn1nnc(-c2cccs2)n1)NCC1CCCO1 (stereo not given) returned CHOP inh -2, Tb MetRS inh 0, MPTP block 0, EBV gp42 inh 6, WT yeast gro inh 7 and GRIN3A LBD mod 2.
For Cc1ccc(N2CCN(S(=O)(=O)c3nnc(NC(=O)c4ccccc4)s3)CC2)cc1 the results were Tb MetRS inh 0, MPTP block 3 and GRIN3A LBD mod 10*.
`O=C(N/N=C/c1ccc([N+](=O)[O-])cc1)c1cc(C2CC2)[nH]n1` gave Tb MetRS inh 0, MPTP block -1 and GRIN3A LBD mod 3.
Screening O=C(Nc1ccccc1)N1CC=C(c2ccc(F)cc2)CC1 returned CHOP inh 22, Tb MetRS inh -2, MPTP block 0, EBV gp42 inh -16, WT yeast gro inh 0 and GRIN3A LBD mod 21*.
`O=C1C(Cl)=C(NCCc2ccccc2)C(=O)c2ccccc21` gave Tb MetRS inh 0, MPTP block 1 and GRIN3A LBD mod -4.
Screening Cc1ccc(-c2nc(CN3CCN(C(=O)C4CCCO4)CC3)cs2)cc1 (stereo not given) returned Tb MetRS inh 0, MPTP block 1 and GRIN3A LBD mod 11*.
`CCCCc1ccc(/C=C2\C(=O)c3ccccc3C(O)=C2C(=O)OCC)cc1` gave CHOP inh -13, EBV gp42 inh 14 and WT yeast gro inh 72*.
For O=[N+]([O-])c1ccc(NN=Cc2ccccc2)nc1 the results were Tb MetRS inh 0, MPTP block 2 and GRIN3A LBD mod -4.
Screening O=C(O)c1ccc(CSc2nnc(-c3ccncc3)n2-c2ccc(Cl)cc2)cc1 returned CHOP inh 0, Tb MetRS inh 0, MPTP block -1, EBV gp42 inh -16, WT yeast gro inh 6 and GRIN3A LBD mod 0.
`O=C(Nc1cnn(Cc2ccc(Cl)cc2Cl)c1)c1noc2c1CCCC2` gave CHOP inh 56, Tb MetRS inh 0, MPTP block 1, EBV gp42 inh -4, WT yeast gro inh 37 and GRIN3A LBD mod -14.
`Cc1cc(NC(=O)CCCN2C(=O)/C(=C/c3cccs3)SC2=S)no1` gave CHOP inh 76*, Tb MetRS inh 0, MPTP block -1, EBV gp42 inh -23, WT yeast gro inh 6 and GRIN3A LBD mod 1.
CC(=O)Nc1ccc(N=Nc2ccc(O)cc2)cc1 was read as CHOP inh 24, Tb MetRS inh 0, MPTP block 1, EBV gp42 inh -28, WT yeast gro inh -6 and GRIN3A LBD mod 15*.
`CCOC(=O)Cn1c(=O)c(-c2ccccc2NC)nc2ccccc21` gave CHOP inh 36, Tb MetRS inh -1, MPTP block 0, EBV gp42 inh -33, WT yeast gro inh 9 and GRIN3A LBD mod 1.
`CN(C)c1nc(NCc2ccccc2)nc(SCC(N)=O)n1` gave Tb MetRS inh -1, MPTP block 0 and GRIN3A LBD mod 0.
Screening CSC1=N/C(=C\c2ccccc2C)C(=O)S1 returned CHOP inh 42, Tb MetRS inh 0, MPTP block 0, EBV gp42 inh 2, WT yeast gro inh -8 and GRIN3A LBD mod -1.
Screening CN(CCCC(=O)NCc1ccco1)S(=O)(=O)c1ccccc1 returned CHOP inh 0, Tb MetRS inh -1, MPTP block 0, EBV gp42 inh -19, WT yeast gro inh 60* and GRIN3A LBD mod 1.
`C/C(N)=C(/C#N)C(=O)COC(=O)c1ccc(C)c(S(=O)(=O)N2CCCCC2)c1` gave CHOP inh 8, Tb MetRS inh 0, MPTP block 0, EBV gp42 inh 2, WT yeast gro inh -5 and GRIN3A LBD mod 2.
Screening CC(=O)c1ccc(N2CCN(c3ccc(S(=O)(=O)NCCCN(C)C)cc3[N+](=O)[O-])CC2)cc1 returned CHOP inh 18, Tb MetRS inh -1, MPTP block 36, EBV gp42 inh -7, WT yeast gro inh 2 and GRIN3A LBD mod -1.
Cc1cccc(NC(=O)C2CCCN(c3nc(C)cc(C)n3)C2)c1 (stereo not given) was read as CHOP inh 31, Tb MetRS inh -1, MPTP block -1, EBV gp42 inh -10, WT yeast gro inh 3 and GRIN3A LBD mod 0.
For COc1ccc(/C(C)=N/NC(=O)CNC(=O)c2cccs2)cc1 the results were CHOP inh -5, Tb MetRS inh -1, MPTP block 0, EBV gp42 inh -9, WT yeast gro inh 3 and GRIN3A LBD mod 2.
For CC(C)c1c(C(=O)N/N=C/c2ccc(OCc3ccccc3)cc2)nnn1-c1nonc1N the results were Tb MetRS inh -1, MPTP block 1 and GRIN3A LBD mod 32*.
Screening CCCCCC1CC(CC(=O)Nc2ccc([N+](=O)[O-])cc2)OC1=O (stereo not given) returned CHOP inh 91*, Tb MetRS inh 0, MPTP block 8, EBV gp42 inh -10 and GRIN3A LBD mod 2.
`COc1cc(/C=N/NC(=S)NCc2ccco2)cc(OC)c1OC` gave CHOP inh 5, Tb MetRS inh 0, MPTP block 0, EBV gp42 inh -20, WT yeast gro inh 3 and GRIN3A LBD mod 58*.
Cc1ccc(S(=O)(=O)CCC(=O)Nc2nc(C(C)(C)C)cs2)cc1 was read as Tb MetRS inh 0, MPTP block 2 and GRIN3A LBD mod 0.
O=C(COc1ccc(/C=N/NC(=O)c2cccnc2)cc1)Nc1ccccc1 was read as Tb MetRS inh 0, MPTP block -1 and GRIN3A LBD mod 13*.
Nc1c(Cl)ncnc1N/N=C/c1cccc(O)c1 was read as CHOP inh -23, Tb MetRS inh 1, MPTP block 1, EBV gp42 inh -9 and GRIN3A LBD mod 24*.
Screening O=[N+]([O-])/C=C/c1c(OCc2ccccc2)ccc2ccccc12 returned CHOP inh 110*, Tb MetRS inh 0, MPTP block -4, EBV gp42 inh -17 and WT yeast gro inh 77*.
